Data reported in ChEMBL document CHEMBL1221386, “Synthesis and pharmacological evaluation of 3-aryl-3-azolylpropan-1-amines as selective triple serotonin/norepinephrine/dopamine reuptake inhibitors” (Bioorg Med Chem Lett, 2010).

Experiments:
Mus musculus [1] = test: Antidepressant activity in po dosed mouse assessed as reduction of mobility time by forced swimming test; assay type: functional
Summary of the method: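 Mouse forced swimming test with oral dosing. Read-out is immobility time, expressed as % reduction of immobility. Minimal effective dose is the lowest dose with p <0.05. ED50 is given with 95% confidence limits. Doses are in mg/kg.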

[2] = Half life in rat liver microsomes; assay type: ADME, Microsome
Summary of the method: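 Metabolic stability in human or rat liver microsomes. Half-lives measurable up to 60 min.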

Mus musculus [3] = test: Antidepressant activity in mouse assessed as change in locomotion at 90 mg/kg, po; assay type: functional
Mus musculus [4] = test: Antidepressant activity in mouse assessed as change in locomotion at 150 mg/kg, po; assay type: functional
Summary of the method: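 Spontaneous locomotor activity in mice measured 1 h after oral dosing. Expressed relative to the control group set at 100%.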

Cytochrome P450 1A2 = target: T1, Cytochrome P450 1A2 (Homo sapiens, UniProt P05177); test: Inhibition of CYP1A2; assay type: ADME
T1 sequence (P05177 whole entry): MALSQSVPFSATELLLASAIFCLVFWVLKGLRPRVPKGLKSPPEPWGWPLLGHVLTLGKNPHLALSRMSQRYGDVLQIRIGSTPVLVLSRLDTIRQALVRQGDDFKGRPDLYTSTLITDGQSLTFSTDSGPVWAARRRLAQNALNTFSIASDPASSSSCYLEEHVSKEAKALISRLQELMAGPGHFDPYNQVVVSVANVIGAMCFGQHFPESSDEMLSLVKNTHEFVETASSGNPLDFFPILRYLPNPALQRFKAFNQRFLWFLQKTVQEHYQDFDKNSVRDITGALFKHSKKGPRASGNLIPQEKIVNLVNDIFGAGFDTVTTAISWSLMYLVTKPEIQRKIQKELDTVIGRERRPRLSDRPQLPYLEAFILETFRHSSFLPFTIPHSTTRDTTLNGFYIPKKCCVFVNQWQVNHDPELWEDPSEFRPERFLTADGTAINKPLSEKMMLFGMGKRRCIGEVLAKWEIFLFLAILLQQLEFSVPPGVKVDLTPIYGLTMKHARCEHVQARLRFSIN

Cytochrome P450 2C9 = Cytochrome P450 2C9 (Homo sapiens, UniProt P11712); test: Inhibition of CYP2C9; assay type: ADME
Sequence of Cytochrome P450 2C9 (P11712 whole entry): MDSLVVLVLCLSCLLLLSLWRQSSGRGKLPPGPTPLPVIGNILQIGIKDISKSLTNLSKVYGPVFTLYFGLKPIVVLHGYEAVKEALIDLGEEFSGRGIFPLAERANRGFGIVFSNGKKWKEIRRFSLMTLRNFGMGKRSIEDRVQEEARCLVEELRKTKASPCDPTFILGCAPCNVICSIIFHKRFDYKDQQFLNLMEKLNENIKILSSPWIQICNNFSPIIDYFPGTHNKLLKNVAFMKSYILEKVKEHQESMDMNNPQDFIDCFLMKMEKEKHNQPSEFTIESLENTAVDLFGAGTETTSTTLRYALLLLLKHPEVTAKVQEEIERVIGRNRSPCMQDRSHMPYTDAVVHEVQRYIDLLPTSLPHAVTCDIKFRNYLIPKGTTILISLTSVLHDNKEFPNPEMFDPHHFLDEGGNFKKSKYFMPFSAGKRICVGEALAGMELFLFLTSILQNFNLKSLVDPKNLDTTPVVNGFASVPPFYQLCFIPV

Cytochrome P450 2C19 = Cytochrome P450 2C19 (Homo sapiens, UniProt P33261); test: Inhibition of CYP2C19; assay type: ADME
Sequence of Cytochrome P450 2C19 (P33261 whole entry): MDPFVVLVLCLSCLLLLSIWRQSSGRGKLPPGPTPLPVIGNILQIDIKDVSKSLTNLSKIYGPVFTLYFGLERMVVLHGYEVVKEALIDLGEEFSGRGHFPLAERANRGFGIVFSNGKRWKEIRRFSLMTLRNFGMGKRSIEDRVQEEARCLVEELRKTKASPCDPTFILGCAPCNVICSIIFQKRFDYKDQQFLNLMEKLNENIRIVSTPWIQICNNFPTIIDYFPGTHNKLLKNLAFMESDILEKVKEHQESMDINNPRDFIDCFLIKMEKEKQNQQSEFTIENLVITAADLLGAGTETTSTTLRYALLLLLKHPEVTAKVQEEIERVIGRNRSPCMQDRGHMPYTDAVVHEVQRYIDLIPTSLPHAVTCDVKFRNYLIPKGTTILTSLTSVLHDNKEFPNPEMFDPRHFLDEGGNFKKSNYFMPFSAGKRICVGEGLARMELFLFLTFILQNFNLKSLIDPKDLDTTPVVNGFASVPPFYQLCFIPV

[5] = AUC (0 to infinity) in rat at 10 mg/kg, po; assay type: ADME, organism-based; parameters: dose 10 mg/kg, route oral, time infinity; conditions: plasma
[6] = AUC (0 to infinity) in rat at 10 mg/kg, iv; assay type: ADME, organism-based; parameters: time infinity, dose 10 mg/kg, route intravenous; conditions: plasma
[7] = target: Sodium-dependent serotonin transporter (Homo sapiens, UniProt P31645); test: Inhibition of serotonin reuptake at human SERT expressed in HEK293 cells at 100 nM
Sequence of Sodium-dependent serotonin transporter (P31645 whole entry, looked up): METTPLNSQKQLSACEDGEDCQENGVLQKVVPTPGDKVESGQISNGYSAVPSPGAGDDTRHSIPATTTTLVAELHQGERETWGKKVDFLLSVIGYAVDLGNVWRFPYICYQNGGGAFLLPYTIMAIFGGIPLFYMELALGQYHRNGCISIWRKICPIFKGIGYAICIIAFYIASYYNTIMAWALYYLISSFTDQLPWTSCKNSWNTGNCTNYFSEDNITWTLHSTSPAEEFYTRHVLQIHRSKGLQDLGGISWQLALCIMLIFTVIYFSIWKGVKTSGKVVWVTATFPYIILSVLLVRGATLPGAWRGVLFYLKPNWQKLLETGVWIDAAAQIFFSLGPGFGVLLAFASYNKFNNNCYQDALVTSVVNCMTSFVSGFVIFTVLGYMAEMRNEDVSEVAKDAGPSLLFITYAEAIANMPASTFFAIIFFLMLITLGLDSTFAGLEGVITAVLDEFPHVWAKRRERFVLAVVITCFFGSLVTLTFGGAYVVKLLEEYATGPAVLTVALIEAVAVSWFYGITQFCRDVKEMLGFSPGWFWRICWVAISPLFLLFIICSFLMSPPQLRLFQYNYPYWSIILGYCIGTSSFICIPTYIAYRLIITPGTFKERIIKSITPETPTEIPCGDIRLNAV

half-life [2]: 56 min | IC50 (Cytochrome P450 1A2): > 10 µM | IC50 (Cytochrome P450 2C9): > 10 µM | IC50 (Cytochrome P450 2C19): > 10 µM | AUC(0-inf) [5]: 1790 ng·h/mL | AUC(0-inf) [6]: 4150 ng·h/mL | inhibition [7]: 43%
SMILES: CNCC[C@@H](c1ccc(Cl)c(Cl)c1)n1nnc(C)n1
ED50 (Mus musculus [1]): 22.2 mg/kg | minimal effective dose (Mus musculus [1]; read-out: MED): 10 mg/kg | Activity (Mus musculus [3]): 142% | Activity (Mus musculus [4]): 134%
